Experiments:
Format in all cases: functional, cell-based
KB = assay: Cytotoxicity against human KB cells after 72 hrs
Summary of the method: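 KB cells from the American Type Culture Collection; growth monitored after 72 h incubation with compound. IC50 taken as the drug concentration giving 50% growth inhibition.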

A549 = assay: Cytotoxicity against human A549 cells by SRB assay
HL-60 = assay: Cytotoxicity against human HL60 cells by SRB assay

| Structure (SMILES) | IC50 (KB) | IC50 (A549) | IC50 (HL-60) |
| --- | --- | --- | --- |
| COc1cc(/C=C/CO)cc(OC)c1OCc1ccccc1 | 860 µM |  |  |
| COc1cc(/C=C/C=O)cc(OC)c1OCc1ccccc1 | 640 µM |  |  |
| COc1cc(/C=C/CO)cc(OC)c1OCC=C(C)C | 7.8 µM |  |  |
| COc1cc(/C=C/C=O)cc(OC)c1OC/C=C(\C)CCC=C(C)C [NELUMAL A] | 2.6 µM | 22 µM | 12 µM |
| COc1cc(/C=C/CO)cc(OC)c1OC/C=C(\C)CCC=C(C)C [NELUMOL A] | 3 µM | 34 µM | 6.7 µM |
